Non-standard residues stand in square brackets, D forms with d. Residues, ends and D or L forms follow the SMILES beside them. *: point of attachment. dCha = N[C@H](CC1CCCCC1)C(=O)O; Bz = O=C(c1ccccc1)*
Experiments:
fMet-Leu-Phe receptor [1] = molecular target: T1, fMet-Leu-Phe receptor (Homo sapiens, UniProt P21462); assay: Antagonist activity against FPR1 (unknown origin) transfected in human HL60 cells assessed as calcium mobilization preincubated for 30 mins followed by fMLF addition and measured for 5 sec for 240 sec by fluorometry; format: functional, cell-based
T1 sequence (P21462 whole entry): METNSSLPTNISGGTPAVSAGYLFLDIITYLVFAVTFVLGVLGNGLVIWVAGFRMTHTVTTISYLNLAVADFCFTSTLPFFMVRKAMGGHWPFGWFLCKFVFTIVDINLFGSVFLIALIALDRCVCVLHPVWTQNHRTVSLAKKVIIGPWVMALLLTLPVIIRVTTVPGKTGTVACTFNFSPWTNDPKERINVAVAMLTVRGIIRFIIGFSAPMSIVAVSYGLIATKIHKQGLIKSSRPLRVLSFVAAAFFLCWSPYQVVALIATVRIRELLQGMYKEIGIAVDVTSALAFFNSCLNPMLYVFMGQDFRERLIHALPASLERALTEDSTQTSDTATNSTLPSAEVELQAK
Procedure, shortened: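 FPR1-HL60 cells or donor neutrophils, Fluo-4 AM-loaded (1.25 µg/mL final, 30 min, 37 °C), in HBSS+/10 mM HEPES, 2×10^5 cells/well. Compound pretreatment 30 min at room temperature, then 5 nM fMLF. Peak fluorescence rise (485/538 nm) in the first 3 min was normalized to 5 nM fMLF alone (100%). IC50 from 5–6-point curves by nonlinear regression; maximal antagonist concentration ~50 μM.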

[2] = molecular target: T2, N-formyl peptide receptor 2 (Homo sapiens, UniProt P25090); assay: Antagonist activity against FPR2 (unknown origin) transfected in human HL60 cells assessed as calcium mobilization preincubated for 30 mins followed by WKYMVM addition and measured for 5 sec for 240 sec by fluorometry; format: functional, cell-based
T2 sequence (P25090 whole entry): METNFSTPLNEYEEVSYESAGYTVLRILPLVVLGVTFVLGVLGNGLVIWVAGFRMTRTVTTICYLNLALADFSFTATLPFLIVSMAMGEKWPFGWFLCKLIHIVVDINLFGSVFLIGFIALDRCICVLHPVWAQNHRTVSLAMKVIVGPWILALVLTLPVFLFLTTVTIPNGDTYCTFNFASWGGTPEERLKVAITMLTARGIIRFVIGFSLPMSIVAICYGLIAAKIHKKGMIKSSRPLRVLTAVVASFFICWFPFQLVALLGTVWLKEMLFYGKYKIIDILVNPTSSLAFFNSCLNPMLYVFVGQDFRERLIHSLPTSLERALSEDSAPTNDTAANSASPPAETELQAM
Procedure, shortened: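 FPR2-transfected HL60 cells, Fluo-4 AM-loaded (1.25 µg/mL final, 30 min, 37 °C), in HBSS+/10 mM HEPES, 2×10^5 cells/well. 30 min room-temperature compound pretreatment, then 5 nM WKYMVM. Peak fluorescence rise (485/538 nm) in the first 3 min, normalized to 5 nM WKYMVM alone (100%). IC50 by nonlinear regression of 5–6-point curves.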

fMet-Leu-Phe receptor [3] = molecular target: T1, fMet-Leu-Phe receptor; assay: Agonist activity at FPR1 in human neutrophils assessed as calcium mobilization incubated for 30 mins and measured for 5 sec for 240 sec by fluorometry; format: functional
Procedure, shortened: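 Neutrophils from healthy donor blood were isolated by dextran sedimentation, Histopaque 1077 gradient and hypotonic RBC lysis. They were loaded with Fluo-4 AM (1.25 µg/mL final) for 30 min at 37 °C, then resuspended in HBSS+ with 10 mM HEPES, 2×10^5 cells/well. Compound injected; fluorescence (485/538 nm) read every 5 s for 240 s at room temperature. Peak rise over baseline in the first 3 min; EC50 by nonlinear regression.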

fMet-Leu-Phe receptor [4] = molecular target: T1, fMet-Leu-Phe receptor; assay: Agonist activity at FPR1 (unknown origin) transfected in human HL60 cells assessed as calcium mobilization incubated for 30 mins and measured for 5 sec for 240 sec by fluorometry; format: functional, cell-based
Procedure, shortened: (§1)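 Stably transfected HL60 cells, with G418 dropped in the final culture round, loaded with Fluo-4 AM (1.25 µg/mL final) for 30 min at 37 °C in the dark. Cells were washed into HBSS with Ca2+/Mg2+ plus 10 mM HEPES, 2×10^5 cells/well. Compound added by injector, fluorescence (ex 485/em 538 nm) read every 5 s for 240 s at room temperature. Peak change over baseline in the first 3 min; EC50 by nonlinear regression.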

Neutrophil = assay: Inhibition of fMLF-induced migration of human neutrophil preincubated for 30 mins followed by fMLF stimulation and measured after 60 mins by luminescence based assay
fMet-Leu-Phe receptor [5] = molecular target: T1, fMet-Leu-Phe receptor; assay: Antagonist activity against FPR1 in human neutrophils assessed as calcium mobilization preincubated for 30 mins followed by fMLF addition and measured for 5 sec for 240 sec by fluorometry
[6] = molecular target: T2, N-formyl peptide receptor 2; assay: Agonist activity at FRP2 (unknown origin) transfected in human HL60 cells assessed as calcium mobilization incubated for 30 mins and measured for 5 sec for 240 sec by fluorometry; format: functional, cell-based; procedure, shortened: as §1

Structure (SMILES) | IC50 (fMet-Leu-Phe receptor [1]) [µM] | IC50 ([2]; read-out: IC50) [µM] | EC50 (fMet-Leu-Phe receptor [3]) | EC50 (fMet-Leu-Phe receptor [4]) | IC50 (Neutrophil) [µM] | IC50 (fMet-Leu-Phe receptor [5]) [µM] | EC50 [6] | IC50 [2] | EC50 ([6]; read-out: EC50) [µM]
COC(=O)[C@H](Cc1ccccc1)NC(=O)[C@@H](Cc1c[nH]c2ccccc12)NC(=O)c1ccccc1 | 37.4 |  | Not Active | Not Active |  | 10.9 | Not Active | Not Active | 
COC(=O)[C@@H](CC(C)C)NC(=O)[C@H](Cc1c[nH]c2ccccc12)NC(=O)c1ccccc1 | 24.7 |  | Not Active | Not Active |  | 14.5 |  | Not Active | 10.9
COC(=O)[C@@H](Cc1ccccc1)NC(=O)[C@@H](Cc1c[nH]c2ccccc12)NC(=O)c1ccccc1 | 16.5 |  | Not Active | Not Active |  | 31.3 | Not Active | Not Active | 
COC(=O)[C@@H](Cc1ccccc1)NC(=O)[C@H](Cc1c[nH]c2ccccc12)NC(=O)CC(C)C | 19.6 |  | Not Active | Not Active |  | 27.7 | Not Active | Not Active | 
COC(=O)[C@@H](Cc1ccccc1)NC(=O)[C@H](Cc1c[nH]c2ccccc12)NC(=O)OC(C)(C)C | 17.1 |  | Not Active | Not Active |  | 12.6 |  | Not Active | 10.5

The next compounds have a lower IC50 (fMet-Leu-Phe receptor [1]) than those just listed; values first:

IC50 (fMet-Leu-Phe receptor [1]) [µM] | IC50 ([2]; read-out: IC50) [µM] | EC50 (fMet-Leu-Phe receptor [3]) | EC50 (fMet-Leu-Phe receptor [4]) | IC50 (Neutrophil) [µM] | IC50 (fMet-Leu-Phe receptor [5]) [µM] | EC50 [6] | IC50 [2] | EC50 ([6]; read-out: EC50) [µM] | Structure (SMILES)
11.7 |  | Not Active | Not Active |  | 25.3 | Not Active | Not Active |  | COC(=O)[C@H](NC(=O)[C@H](Cc1c[nH]c2ccccc12)NC(=O)c1ccccc1)C(C)C
5.8 | 12.3 | Not Active | Not Active | 1.6 | 2.4 | Not Active |  |  | COC(=O)[C@H](Cc1ccccc1)NC(=O)[C@H](Cc1c[nH]c2ccccc12)NC(=O)c1ccccc1
0.67 |  | Not Active | Not Active | 0.62 | 0.12 | Not Active | Not Active |  | COC(=O)[C@@H](CC1CCCCC1)NC(=O)[C@H](Cc1c[nH]c2ccccc12)NC(=O)c1ccccc1 (Bz-Trp-[dCha]-OMe)
0.54 |  | Not Active | Not Active | 3.1 | 3.3 | Not Active | Not Active |  | COC(=O)[C@@H](Cc1ccccc1)NC(=O)[C@H](Cc1c[nH]c2ccccc12)NC(=O)C1CCCCC1
0.45 |  | Not Active | Not Active | 0.48 | 0.18 | Not Active | Not Active |  | COC(=O)[C@@H](Cc1ccccc1)NC(=O)[C@H](Cc1c[nH]c2ccccc12)NC(=O)c1ccccc1

Reference: ChEMBL document CHEMBL4373681, “Aurantiamide-related dipeptide derivatives are formyl peptide receptor 1 antagonists” (Medchemcomm, 2019)
